Experiment [1] has as its target T1, Phosphodiesterase 3 (Homo sapiens, UniProt Q14432+Q13370). Description: Inhibition of platelet cAMP phosphodiesterase.
The species entered for experiment [2] is Canis familiaris. Description: Dose at which 50% heart rate increase in dogs. In kind it is functional. As to conditions: Canis lupus familiaris. Put shortly:
(§1)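 Instrumented, anesthetized dogs. Cardiac force, heart rate and blood pressure response curves were plotted against dose. When n > 1, the mean at each dose level was plotted.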

Experiment [3] relates to Canis familiaris. Description: Percent maximum increase in cardiac force in anesthetized dogs using isoproterenol as agonist at greater than 5000 nmol/kg. In kind it is functional, Canis lupus familiaris, Heart.
The species entered for experiment [4] is Homo sapiens. Briefly: Inhibition of ADP induced platelet aggregation. In kind it is functional. Put shortly: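 Human platelets with ADP as the aggregating stimulus. Each assay was run in triplicate at five inhibitor concentrations. The mean at each concentration was plotted and the IC50 was read graphically.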
The species named for experiment [5] is Canis familiaris. Description: Dose at which 50% blood pressure decrease in dogs. In kind it is functional. As to conditions: Canis lupus familiaris. In short, it runs like this: as §1
The species named for experiment [6] is Canis familiaris. Briefly: Dose at which 50% maximal effect for cardiac force increase in dogs. Conditions: Canis lupus familiaris, Heart. In kind it is functional. In short, it runs like this:
as §1

Experiment [7] relates to Canis familiaris. Briefly: Percent maximum increase in cardiac force in anesthetized dogs using isoproterenol as agonist at 185 nmol/kg. In kind it is functional, Canis lupus familiaris, Heart. In short, it runs like this: (§2)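 Instrumented, anesthetized dogs. Cardiac force rise from the test agent is expressed as a percent of the maximum cardiac force increase seen in the same animal with isoproterenol as agonist. N = number of experiments.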

The species named for experiment [8] is Homo sapiens. Description: Inhibition of ADP induced platelet aggregation; inactive. In kind it is functional.
Experiment [9] relates to Canis familiaris. Description: Percent maximum increase in cardiac force in anesthetized dogs using isoproterenol as agonist; inactive at all doses up to 1000 ug/kg. In kind it is functional, organism-based. Conditions: Canis lupus familiaris; Heart. Put shortly:
as §2

Experiment [10] deals with Canis familiaris. Briefly: Percent maximum increase in cardiac force in anesthetized dogs using isoproterenol as agonist at 125 nmol/kg. In kind it is functional, Canis lupus familiaris, Heart. In short, it runs like this:
as §2

For experiment [11], the system named is Canis familiaris. Briefly: Percent maximum increase in cardiac force in anesthetized dogs using isoproterenol as agonist at 140 nmol/kg. In kind it is functional, Canis lupus familiaris, Heart. Put shortly:
as §2

In experiment [12] the target is T1, Phosphodiesterase 3. Briefly: Inhibition of human platelet cAMP phosphodiesterase at 100 uM.
The test system of experiment [13] is Canis familiaris. Briefly: Percent maximum increase in cardiac force in anesthetized dogs using isoproterenol as agonist at 75 nmol/kg. In kind it is functional, Canis lupus familiaris, Heart. Put shortly:
as §2

This is an account of results in ChEMBL document CHEMBL1124004, “Inhibitors of cyclic AMP phosphodiesterase. 3. Synthesis and biological evaluation of pyrido and imidazolyl analogues of 1,2,3,5-tetrahydro-2-oxoimidazo[2,1-b]quinazoline” (J Med Chem, 1988).

Activity calls are given as the source filed them. No cut-off for these calls is given here.

Broadly, the IC50 is the concentration that gives 50% inhibition. Usually ED50 stands for the dose that gives a 50% effect, or the effect in half of the subjects. A lower ED50 goes with an effect at a small dose. The term inhibition denotes how much of the control response was suppressed. Read a high inhibition as strong suppression.

The compound `O=C1CN2Cc3cc(I)ccc3N=C2N1` yielded an IC50 on Phosphodiesterase 3 [1] of 0.52 µM.

`O=C1CN2Cc3cnccc3N=C2N1`: the 50% effective dose (ED50) in the experiment listed under Canis familiaris [2] is above 1 µmol/kg; in the experiment listed under Canis familiaris [5] it was above 1 µmol/kg; in the experiment listed under Canis familiaris [6], 0.78 µmol/kg. For the same compound, in the experiment on Canis familiaris [3], the “Max CF response” value came to 27%. Moreover, the 50% inhibitory concentration (IC50) on Phosphodiesterase 3 [1] is 18 µM; in the experiment filed under Homo sapiens [4], 46 µM.

Regarding `O=C1CN2Cc3cc(-n4ccnc4)ccc3N=C2N1`, the ED50 came to 0.22 µmol/kg in the experiment filed under Canis familiaris [2], 0.64 µmol/kg in the experiment listed under Canis familiaris [5] and 0.18 µmol/kg in the experiment filed under Canis familiaris [6]. Besides, the half-maximal inhibitory concentration (IC50) on Phosphodiesterase 3 [1] came to 0.6 µM; in the experiment listed under Homo sapiens [4], 6 µM. In the experiment on Canis familiaris [7], the “Max CF response” value worked out at 63%.

For the compound `O=C1CN=C(Nc2ccc(-n3ccnc3)cc2)N1`, the IC50 result is “Not Active” in the experiment listed under Homo sapiens [8] and 250 µM against Phosphodiesterase 3 [1]. In the experiment on Canis familiaris [9], the “Max CF response” value was “inactive”.

Turning to `CC1CC(O)=NN=C1c1ccc(-n2ccnc2)cc1` (configuration not stated) [CI-930], the ED50 in the experiment listed under Canis familiaris [2], in the experiment listed under Canis familiaris [5] and in the experiment filed under Canis familiaris [6] was 0.1 µmol/kg each time. In addition, in the experiment with Canis familiaris [10], the “Max CF response” value is 72%.

Take `O=C1CN2Cc3cc(OCCn4ccnc4)ccc3N=C2N1`: the half-maximal inhibitory concentration (IC50) against Phosphodiesterase 3 [1] was 2 µM; in the experiment filed under Homo sapiens [4], 40 µM.

On to `Cc1[nH]c(=O)c(C#N)cc1-c1ccncc1` [MILRINONE], for which the ED50 in the experiment filed under Canis familiaris [2] was determined as 0.19 µmol/kg; in the experiment listed under Canis familiaris [5], 0.59 µmol/kg; in the experiment filed under Canis familiaris [6], 0.09 µmol/kg. In the experiment with Canis familiaris [11], the “Max CF response” value is given as 65%.

As to `O=C1CN2Cc3cc(OCCCCCCn4ccnc4)ccc3N=C2N1`, the 50% inhibitory concentration (IC50) against Phosphodiesterase 3 [1] turned out to be 0.7 µM; in the experiment filed under Homo sapiens [4], 23 µM.

In the case of `O=C1CN2Cc3cc(Cl)ccc3N=C2N1`, on Phosphodiesterase 3 [1], the IC50 was 1.5 µM.

The compound `CCc1[nH]c(=O)[nH]c1C(=O)c1ccncc1` [PIROXIMONE] showed an inhibition at Phosphodiesterase 3 [12] of 40%. The IC50 against Phosphodiesterase 3 [1] was above 100 µM.

With `O=C1CN2Cc3cccnc3N=C2N1`, the IC50 on Phosphodiesterase 3 [1] turned out to be 330 µM; in the experiment filed under Homo sapiens [4], 200 µM.

At Phosphodiesterase 3 [1], `O=C1CN2Cc3cc(OCc4ccccc4)ccc3N=C2N1` came in with a concentration for half-maximal inhibition (IC50) of 0.56 µM.

On Phosphodiesterase 3 [1], `Cc1c(Br)ccc2c1CN1C(=N2)NC(=O)C1C` (configuration not stated) displayed a half-inhibitory concentration (IC50) of 0.07 µM.

For `C[C@@H]1C(=O)NC2=Nc3cccc(Cl)c3CN21` [QUAZINONE], on Phosphodiesterase 3 [1], the half-inhibitory concentration (IC50) was determined as 0.24 µM.

As to `O=C1CN2Cc3ccncc3N=C2N1`, the half-inhibitory concentration (IC50) at Phosphodiesterase 3 [1] and in the experiment filed under Homo sapiens [4] was 26 µM throughout.

For `O=C1CN2Cc3ncccc3N=C2N1`, the half-maximal inhibitory concentration (IC50) on Phosphodiesterase 3 [1] stood at 30 µM; in the experiment listed under Homo sapiens [4], 25 µM.

Take `O=C1CN2Cc3ccccc3N=C2N1`: the IC50 against Phosphodiesterase 3 [1] is 8.8 µM.

For the compound `CN(C(=O)CCCOc1ccc2c(c1)CN1CC(=O)NC1=N2)C1CCCCC1` [LIXAZINONE], the ED50 in the experiment listed under Canis familiaris [2] was determined as 0.03 µmol/kg; in the experiment filed under Canis familiaris [5] it was 0.05 µmol/kg; in the experiment listed under Canis familiaris [6], 0.02 µmol/kg. Besides, the “Max CF response” value in the experiment on Canis familiaris [13] is 71%.

The compound `O=C1CN2Cc3cc(O)ccc3N=C2N1` gave a half-inhibitory concentration (IC50) at Phosphodiesterase 3 [1] of 3.3 µM.

Turning to `O=C1CN2Cc3cc(N4CCCCC4)ccc3N=C2N1`, on Phosphodiesterase 3 [1], the IC50 amounted to 0.15 µM.
